Blank lines part the entries; values can stand above or below the compound they belong to. The source made the active and inactive calls. No cut-off for these calls is given here.
What was measured:
PC-3 [1] = assay: Induction of cellular senescence in human PC3 cells assessed as increase in beta-gal-positive cells at 10 uM incubated for 24 hrs by X-Gal staining based microscopic assay relative to control; type: functional
Summary of the method: (§1)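 LN229 and PC3 cells, 12×10^4 per well in 6-well plates, treated with 10 µM compound for 24 h. Senescence-associated β-gal staining: fixed in 2% formaldehyde/0.2% glutaraldehyde for 10 min at RT, stained with 1 mg/mL X-gal at 37 °C for 24 h without CO2. Blue cells counted in at least 10 fields at 10x and given as percent of total; four independent experiments. Morphology viewed by phase contrast at ×100.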

PC-3 [2] = assay: Induction of apoptosis in human PC3 cells assessed as early apoptotic cells at 10 uM incubated for 24 hrs by annexin V-FITC and propidium iodide staining based flow cytometry analysis (reference value: 0.24 %); type: functional
PC-3 [3] = assay: Cell cycle arrest in human PC3 cells assessed as cell accumulation at sub-G1 phase at 10 uM incubated for 48 hrs by propidium iodide staining based flow cytometry analysis relative to control; type: functional
JeKo-1 = assay: Antiproliferative activity against human JeKo1 cells assessed as reduction in cell viability at 10 uM incubated for 48 hrs by cell titer-glo assay; type: functional, cell-based
Summary of the method: (§2)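 Cells plated and treated 24 h later with 10 µM compound for 48 h; viable cells quantified by CellTiter-Glo ATP luminescence. Expressed as percentage of viable cells relative to untreated; mean ± SD of three independent experiments, each in triplicate.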

PC-3 [4] = assay: Antiproliferative activity against human PC3 cells assessed as reduction in cell viability at 10 uM incubated for 48 hrs in presence of Fe2+ ion by MTT assay; type: functional, cell-based
Summary of the method: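 LN229 and PC3 cells plated, then 24 h later given 10 µM compound with or without 15 µM ZnCl2, CuCl2, FeCl2 or FeCl3 for 48 h. Medium replaced, MTT (12 mM solution) added for 4 h, formazan dissolved in DMSO, absorbance read at 540 nm. Percent viable versus untreated; mean ± SD of three experiments in triplicate.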

Fibroblast = assay: Cytotoxicity against human Fibroblast assessed as reduction in cell viability incubated for 48 hrs by cell titer-glo assay; type: cell-based
Summary of the method: (§3)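 Dose-response: cells plated, treated 24 h later for 48 h, then ATP measured by CellTiter-Glo luminescence. IC50 given as mean ± SD from three independent experiments, each in triplicate. Fibroblasts came from individuals. Cells were kept in RPMI or DMEM with 10% heat-inactivated FBS and penicillin/streptomycin at 37 °C, 5% CO2.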

PC-3 [5] = assay: Induction of apoptosis in human PC3 cells assessed as early apoptotic cells at 10 uM incubated for 72 hrs by annexin V-FITC and propidium iodide staining based flow cytometry analysis (reference value: 0.24 %); type: functional
SW480 [6] = assay: Induction of apoptosis in human SW480 cells assessed as increase in caspase-3/7 activation at 10 uM incubated for 48 hrs by luminometric caspase-glo 3/7 assay; type: functional, cell-based
Summary of the method: (§4)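 Cells in RPMI or DMEM with 10% heat-inactivated FBS and penicillin/streptomycin, 37 °C, 5% CO2, treated with 10 µM compound for 48 h. Caspase-3 and caspase-7 activity read by luminescent Caspase-Glo 3/7 assay, reported as fold induction over untreated cells; mean ± SD of three independent experiments, each in triplicate.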

PC-3 [7] = assay: Induction of cellular senescence in human PC3 cells assessed as flattened cells at 10 uM incubated for 24 hrs by phase contrast microscopy; type: functional, cell-based; summary of the method: as §1
PC-3 [8] = assay: Induction of apoptosis in human PC3 cells assessed as necrotic cells at 10 uM incubated for 72 hrs by annexin V-FITC and propidium iodide staining based flow cytometry analysis (reference value: 0.30 %); type: functional
SW480 [9] = assay: Antiproliferative activity against human SW480 cells assessed as reduction in cell viability at 10 uM incubated for 48 hrs by cell titer-glo assay; type: functional, cell-based; summary of the method: as §2
PC-3 [10] = assay: Induction of apoptosis in human PC3 cells assessed as necrotic cells at 10 uM incubated for 24 hrs by annexin V-FITC and propidium iodide staining based flow cytometry analysis (reference value: 0.30 %); type: functional
Granta-519 = assay: Antiproliferative activity against human GRANTA-519 cells assessed as reduction in cell viability at 10 uM incubated for 48 hrs by cell titer-glo assay; type: functional, cell-based; summary of the method: as §2
Homo sapiens = species: Homo sapiens; assay: Induction of apoptosis in human SP53 cells assessed as increase in caspase-3/7 activation at 10 uM incubated for 48 hrs by luminometric caspase-glo 3/7 assay; type: functional, cell-based; summary of the method: as §4
U-87 MG = assay: Cell cycle arrest in human U87MG cells assessed as increase in cell accumulation at G0/G1 phase at 10 uM incubated for 24 hrs by propidium iodide staining based flow cytometry analysis; type: functional; details: U-87MG ATCC
LN-229 [11] = assay: Cell cycle arrest in human LN229 cells assessed as cell accumulation at G2/M phase at 10 uM incubated for 24 hrs by propidium iodide staining based flow cytometry analysis relative to control; type: functional
LN-229 [12] = assay: Induction of cellular senescence in human LN229 cells assessed as flattened cells at 10 uM incubated for 24 hrs by phase contrast microscopy; type: functional, cell-based; summary of the method: as §1
Jurkat = assay: Induction of apoptosis in human Jurkat cells assessed as increase in caspase-3/7 activation at 10 uM incubated for 48 hrs by luminometric caspase-glo 3/7 assay; type: functional, cell-based; summary of the method: as §4
LN-229 [13] = assay: Induction of apoptosis in human LN229 cells assessed as increase in caspase-3/7 activation at 10 uM incubated for 48 hrs by luminometric caspase-glo 3/7 assay; type: functional, cell-based; summary of the method: as §4
PC-3 [14] = assay: Antiproliferative activity against human PC3 cells assessed as reduction in cell viability at 10 uM incubated for 48 hrs by cell titer-glo assay; type: functional, cell-based; summary of the method: as §2
PC-3 [15] = assay: Antiproliferative activity against human PC3 cells assessed as reduction in cell viability incubated for 48 hrs by cell titer-glo assay; type: functional, cell-based; details: PC-3, 48 h; summary of the method: as §3
PC-3 [16] = assay: Induction of cell morphological changes in human PC3 cells assessed as random membrane blebbing at 10 uM incubated for 24 to 48 hrs by phase contrast microscopy; type: functional, cell-based
Summary of the method: (§5)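 LN229 and PC3 cells exposed to 10 µM compound for the indicated time-points, then imaged live by phase-contrast microscopy for morphology.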

PC-3 [17] = assay: Induction of apoptosis in human PC3 cells at 10 uM incubated for 24 to 48 hrs by annexin V-FITC and propidium iodide staining based flow cytometric analysis; type: functional, cell-based
PC-3 [18] = assay: Induction of apoptosis in human PC3 cells assessed as late apoptotic cells at 10 uM incubated for 72 hrs by annexin V-FITC and propidium iodide staining based flow cytometry analysis (reference value: 0.52 %); type: functional
DNA = assay: Induction of DNA damage in human Z138 cells assessed as gammaH2AX phosphorylation at Ser139 residue at 10 uM incubated for 4 hrs by Flow cytometry analysis; type: cell-based
Summary of the method: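 Z-138 and LN229 cells treated 4 h with 10 µM compound or 1 µM doxorubicin. Fixed in 3.7% formaldehyde on ice, permeabilized with 0.2% Triton X, stained with rabbit anti-pS139 H2A.X (1:400) and Alexa 555 secondary, then analysed by flow cytometry. Fold γH2AX fluorescence versus untreated; mean ± SD of three experiments.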

PC-3 [19] = assay: Induction of cell morphological changes in human PC3 cells assessed as cell shrinkage at 10 uM incubated for 24 to 48 hrs by phase contrast microscopy; type: functional, cell-based; summary of the method: as §5
PC-3 [20] = assay: Cell cycle arrest in human PC3 cells assessed as cell accumulation at G1 phase at 10 uM incubated for 24 hrs by propidium iodide staining based flow cytometry analysis relative to control; type: functional

- IC50 (PC-3 [15]): 11.2 µM
Compound: CN(CCNCc1ccccn1)CCNCc1ccccn1
- Activity (PC-3 [1]): Active
- Activity (PC-3 [2]): 0.8%
- Activity (PC-3 [3]): 19.6%
- Activity (JeKo-1): Active
- Activity (PC-3 [4]): Active
- IC50 (Fibroblast): 20.5 µM
- Activity (PC-3 [5]): 14.27%
- Activity (SW480 [6]): Active
- Activity (PC-3 [7]): Active
- Activity (PC-3 [8]): 3.5%
- Activity (SW480 [9]): Active
- Activity (PC-3 [10]): 1.78%
- Activity (Granta-519): Active
- Activity (Homo sapiens): Active
- Activity (U-87 MG): Active
- Activity (LN-229 [11]): 22.1%
- Activity (LN-229 [12]): Active
- Activity (Jurkat): Active
- Activity (LN-229 [13]): Active
- Activity (PC-3 [14]): Active
- Activity (PC-3 [16]): Active
- Activity (PC-3 [17]): Active
- Activity (PC-3 [18]): 12.63%
- Activity (DNA): inactive
- Activity (PC-3 [19]): Active
- Activity (PC-3 [20]): 71.1%

- IC50 (PC-3 [15]): 11 µM
Compound: c1ccc(CNCCN(CCNCc2ccccn2)Cc2ccc3ccccc3c2)nc1
- Activity (PC-3 [1]): 50%
- Activity (PC-3 [2]): 0.63%
- Activity (PC-3 [3]): 4.8%
- Activity (JeKo-1): Active
- Activity (PC-3 [4]): Active
- IC50 (Fibroblast): 29.7 µM
- Activity (PC-3 [5]): 14.7%
- Activity (SW480 [6]): Active
- Activity (PC-3 [7]): Active
- Activity (PC-3 [8]): 2.32%
- Activity (SW480 [9]): Active
- Activity (PC-3 [10]): 1.53%
- Activity (Granta-519): Active
- Activity (Homo sapiens): Active
- Activity (U-87 MG): Active
- Activity (LN-229 [11]): 22.1%
- Activity (LN-229 [12]): Active
- Activity (Jurkat): Active
- Activity (LN-229 [13]): Active
- Activity (PC-3 [14]): Active
- Activity (PC-3 [16]): Active
- Activity (PC-3 [17]): Active
- Activity (PC-3 [18]): 11.68%
- Activity (DNA): inactive
- Activity (PC-3 [19]): Active
- Activity (PC-3 [20]): 73.7%

Reference: ChEMBL document CHEMBL4376884, “Toward a Rational Design of Polyamine-Based Zinc-Chelating Agents for Cancer Therapies” (J Med Chem, 2020)
